# Measured values: ChEMBL document CHEMBL4699441, “Identification and Preclinical Evaluation of the Bicyclic Pyrimidine γ-Secretase Modulator BMS-932481” (ACS Med Chem Lett, 2019)
# The source made the active and inactive calls. No cut-off for these calls is given here.
# Legend:
# [1] = Oral bioavailability in Sprague-Dawley rat at 2 mg/kg dosed as nano suspension measured up to 24 hrs by LC-MS/MS analysis; assay type: ADME, organism-based; conditions: in vivo
# In short: (§1)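 Oral dosing as a nanosuspension in Sprague–Dawley rat, male Beagle dog and male cynomolgus monkey; dogs pretreated with pentagastrin.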
# [2] = Reduction in amyloid beta (1 to 42) secretion in brain in Harlan Sprague-Dawley rat at 10 mg/kg, po measured after 3 hrs relative to control; assay type: functional
# In short: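 Sprague–Dawley rats dosed 10 mg/kg po; brain Aβ1-42 measured 3 h postdose; n = 5.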
# [3] = Hemodynamic activity in unconscious telemeterized rabbit assessed as increase in blood pressure at >= 10 mg/kg; assay type: ADME, organism-based, Oryctolagus cuniculus; conditions: in vivo
# [4] = Metabolic stability in cynomolgus monkey assessed as half life incubated for 24 hrs by LC-MS/MS analysis; assay type: ADME, Macaca fascicularis
# [5] = Hemodynamic activity in conscious telemeterized rat assessed as change in heart rate at >= 10 mg/kg; assay type: ADME, organism-based; conditions: in vivo
# [6] = target: Gamma-secretase (Homo sapiens) (UniProt Q96BI3+Q9NZ42+Q8WW43+P49768+Q92542+P49810); experiment: Modulation of gamma-secretase in human H4 cells overexpressing APP incubated assessed as increase in amyloid beta (1 to 38) secretion for 24 hrs by MALDI-TOF mass spectrometric analysis; assay type: cell-based; conditions: filed as modulator
# In short: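 H4-APPsw cells treated with compound; secreted Aβ species quantified by mass spectrometry; total Aβ1-x checked by ELISA up to 10 μM.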
# [7] = Fraction unbound in cynomolgus monkey plasma measured after 24 hrs by LC-MS/MS analysis; assay type: ADME, cell-free, Macaca fascicularis
# [8] = Volume of steady state distribution in Beagle dog at 1 mg/kg, iv measured up to 24 hrs by LC-MS/MS analysis; assay type: ADME, organism-based, Canis lupus familiaris; conditions: in vivo
# In short: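 Male Beagle dog or male cynomolgus monkey; 1 mg/kg as 5 min iv infusion in 9:1 PEG:EtOH; n = 3; volume of distribution at steady state.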
# [9] = Cardiotoxicity in unconscious telemeterized rabbit assessed as increase in QTcv time at 10 mg/kg; assay type: toxicity, organism-based, Oryctolagus cuniculus; conditions: in vivo
# [10] = Half life in cynomolgus monkey at 1 mg/kg, iv measured up to 24 hrs by LC-MS/MS analysis; assay type: ADME, organism-based, Macaca fascicularis; conditions: in vivo
# In short: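 Male Beagle dogs and male cynomolgus monkeys, 1 mg/kg by 5 min iv infusion in 9:1 PEG:EtOH, n=3.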
# [11] = target: T1, Cytochrome P450 2B6 (Homo sapiens, UniProt P20813); experiment: Inhibition of CYP2B6 in human liver microsomes; assay type: ADME
# T1 sequence (P20813 whole entry): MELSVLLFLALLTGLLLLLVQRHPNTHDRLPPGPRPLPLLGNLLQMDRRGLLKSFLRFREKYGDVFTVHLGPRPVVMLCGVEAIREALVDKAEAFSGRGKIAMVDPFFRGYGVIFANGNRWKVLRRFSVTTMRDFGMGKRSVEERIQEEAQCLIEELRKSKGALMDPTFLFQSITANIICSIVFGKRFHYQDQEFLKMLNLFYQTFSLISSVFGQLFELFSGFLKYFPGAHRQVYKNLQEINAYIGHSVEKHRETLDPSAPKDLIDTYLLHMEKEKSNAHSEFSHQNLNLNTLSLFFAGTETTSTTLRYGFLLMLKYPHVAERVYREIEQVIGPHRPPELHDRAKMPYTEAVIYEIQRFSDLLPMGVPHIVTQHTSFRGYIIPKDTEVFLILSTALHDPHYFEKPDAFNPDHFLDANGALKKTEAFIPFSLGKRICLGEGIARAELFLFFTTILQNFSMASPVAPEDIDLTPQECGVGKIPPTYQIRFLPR
# [12] = target: T2, PXR (NR1I2) (Homo sapiens, UniProt O75469); experiment: Transactivation of PXR (unknown origin) assessed as CYP450 induction relative to 10 uM rifampicin; assay type: ADME
# T2 sequence (O75469 whole entry): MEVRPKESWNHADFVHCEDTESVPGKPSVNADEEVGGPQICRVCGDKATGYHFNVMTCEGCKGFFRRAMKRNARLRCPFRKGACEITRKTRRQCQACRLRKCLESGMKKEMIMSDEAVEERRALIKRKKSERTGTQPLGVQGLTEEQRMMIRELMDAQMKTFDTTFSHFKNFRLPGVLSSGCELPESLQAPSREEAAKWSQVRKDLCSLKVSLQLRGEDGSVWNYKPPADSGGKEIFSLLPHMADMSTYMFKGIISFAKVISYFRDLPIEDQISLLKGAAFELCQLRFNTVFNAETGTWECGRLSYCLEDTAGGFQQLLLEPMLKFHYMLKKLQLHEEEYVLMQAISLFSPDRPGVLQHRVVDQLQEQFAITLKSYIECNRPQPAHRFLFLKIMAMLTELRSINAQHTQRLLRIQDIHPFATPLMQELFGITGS
# In short: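 PXR in vitro transactivation assay; maximal response expressed relative to 10 μM rifampicin set as 100%.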
# [13] = Metabolic stability in Sprague-Dawley rat assessed as half life incubated for 24 hrs by LC-MS/MS analysis; assay type: ADME
# [14] = Induction of necrosis in rat at 100 mg/kg, po administered for 2 week; assay type: organism-based; conditions: in vivo, 336 h, time 2 weeks
# In short: (§2)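 Rats given oral doses of 10, 30 or 100 mg/kg daily for 2 weeks in a repeat-dose toxicity study.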
# [15] = target: Cytochrome P450 3A4 (Homo sapiens, UniProt P08684); experiment: Inhibition of CYP3A4 in human liver microsomes measured after 30 mins; assay type: ADME
# Chain of Cytochrome P450 3A4 (P08684 whole entry): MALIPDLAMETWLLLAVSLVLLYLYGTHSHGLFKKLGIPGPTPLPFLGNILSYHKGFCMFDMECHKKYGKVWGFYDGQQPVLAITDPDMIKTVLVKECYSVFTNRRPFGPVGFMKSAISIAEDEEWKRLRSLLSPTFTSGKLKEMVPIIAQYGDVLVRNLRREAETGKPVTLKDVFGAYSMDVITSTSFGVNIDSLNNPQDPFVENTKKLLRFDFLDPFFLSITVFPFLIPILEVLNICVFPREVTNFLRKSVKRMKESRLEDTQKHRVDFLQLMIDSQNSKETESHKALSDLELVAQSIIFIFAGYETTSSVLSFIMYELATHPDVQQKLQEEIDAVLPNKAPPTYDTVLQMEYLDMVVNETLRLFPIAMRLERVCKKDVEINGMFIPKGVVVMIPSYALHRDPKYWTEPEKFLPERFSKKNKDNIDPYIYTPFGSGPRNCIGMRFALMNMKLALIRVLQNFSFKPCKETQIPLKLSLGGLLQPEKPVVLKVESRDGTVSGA
# [16] = target: Voltage-gated inwardly rectifying potassium channel KCNH2 (Homo sapiens, UniProt Q12809); experiment: Inhibition of human ERG by patch clamp method
# Chain of Voltage-gated inwardly rectifying potassium channel KCNH2 (Q12809 whole entry): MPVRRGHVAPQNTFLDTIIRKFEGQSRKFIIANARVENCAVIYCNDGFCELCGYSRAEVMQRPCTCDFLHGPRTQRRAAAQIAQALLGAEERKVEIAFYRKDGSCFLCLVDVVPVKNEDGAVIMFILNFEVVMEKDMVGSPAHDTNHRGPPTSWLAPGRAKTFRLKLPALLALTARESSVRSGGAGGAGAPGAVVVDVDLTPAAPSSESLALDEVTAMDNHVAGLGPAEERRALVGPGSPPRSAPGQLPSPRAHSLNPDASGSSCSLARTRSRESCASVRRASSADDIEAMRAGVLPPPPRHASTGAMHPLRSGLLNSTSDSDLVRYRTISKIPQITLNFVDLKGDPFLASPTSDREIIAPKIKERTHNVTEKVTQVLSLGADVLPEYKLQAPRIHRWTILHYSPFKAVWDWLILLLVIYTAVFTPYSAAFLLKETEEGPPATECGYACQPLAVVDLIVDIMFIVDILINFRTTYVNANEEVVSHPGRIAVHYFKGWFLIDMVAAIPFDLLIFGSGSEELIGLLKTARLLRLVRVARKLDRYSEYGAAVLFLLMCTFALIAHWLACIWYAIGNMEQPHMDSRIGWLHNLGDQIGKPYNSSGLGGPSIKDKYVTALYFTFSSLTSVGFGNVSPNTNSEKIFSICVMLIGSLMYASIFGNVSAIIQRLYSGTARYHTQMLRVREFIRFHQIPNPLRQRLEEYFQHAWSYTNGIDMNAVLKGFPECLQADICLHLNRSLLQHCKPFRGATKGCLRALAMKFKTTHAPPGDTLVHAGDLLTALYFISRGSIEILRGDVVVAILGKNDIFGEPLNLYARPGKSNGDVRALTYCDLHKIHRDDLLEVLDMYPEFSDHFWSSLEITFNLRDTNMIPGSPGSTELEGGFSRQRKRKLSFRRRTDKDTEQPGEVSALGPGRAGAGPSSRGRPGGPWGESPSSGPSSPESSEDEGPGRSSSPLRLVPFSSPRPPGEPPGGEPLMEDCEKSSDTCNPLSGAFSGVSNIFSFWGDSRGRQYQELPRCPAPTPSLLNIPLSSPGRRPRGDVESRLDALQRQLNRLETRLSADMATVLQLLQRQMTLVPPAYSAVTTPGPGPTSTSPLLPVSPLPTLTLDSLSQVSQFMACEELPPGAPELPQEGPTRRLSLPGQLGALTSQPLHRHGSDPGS
# [17] = Toxicity in rat assessed as stress at 100 mg/kg, po administered for 2 week; assay type: organism-based; conditions: in vivo, 336 h, time 2 weeks
# [18] = Toxicity in rat assessed as change in bilirubin secretion at 10 to 100 mg/kg, po administered for 2 week; assay type: organism-based; conditions: in vivo, 336 h, dose 10-100 mg/kg, time 2 weeks
# [19] = Induction of CYP3A4 mRNA expression in human hepatocytes at 3.3 to 10 uM relative to control; assay type: ADME, cell-based, Hepatocyte; conditions: dose 3.3-10 µM
# [20] = Oral bioavailability in Beagle dog at 1 mg/kg dosed as nano suspension measured up to 24 hrs by LC-MS/MS analysis; assay type: ADME, organism-based, Canis lupus familiaris; conditions: in vivo; in short: as §1
# [21] = Aqueous solubility of the compound at pH 6.5; assay type: physicochemical; conditions: buffer
# [22] = target: T3, Nuclear receptor subfamily 1 group I member 2 (Homo sapiens, UniProt O75469); experiment: Transactivation of PXR (unknown origin) assessed as CYP450 induction; assay type: ADME
# T3 sequence (O75469 whole entry): T2 sequence (O75469 whole entry)
# [23] = Cardiotoxicity in unconscious telemeterized rabbit assessed as increase in QTcv time at 3 mg/kg; assay type: toxicity, organism-based, Oryctolagus cuniculus; conditions: in vivo
# [24] = Plasma concentration in Harlan Sprague-Dawley rat at 10 mg/kg, po measured after 5 hrs; assay type: ADME, organism-based
# [25] = Octanol/water partition coefficient, logD of the compound at pH 7.4 by shake flask method; assay type: physicochemical
# [26] = Toxicity in rat assessed as change in notch related goblet cell metaplasia in the duodenum at 100 mg/kg, po administered for 2 week; assay type: organism-based; conditions: in vivo, 336 h, time 2 weeks
# [27] = Hepatotoxicity in rat at 100 mg/kg, po administered for 2 week; assay type: toxicity, organism-based; conditions: in vivo, 336 h, time 2 weeks; in short: as §2
# [28] = Hemodynamic activity in unconscious telemeterized rabbit assessed as decrease in heart rate at >= 10 mg/kg; assay type: ADME, organism-based, Oryctolagus cuniculus; conditions: in vivo
structure (smiles),measurement,setting,value
CNc1nc(Nc2ccc(-n3cnc(C)n3)c(OC)c2)nc2c1CC[C@H]2c1ccc(F)cc1,F,[1],98%
same,inhibition in vivo at 10 mg/kg,[2],41%
same,Activity,[3],Non-Toxic
same,t1/2,[4],11 min
same,Activity,[5],Non-Toxic
same,inhibition,[6],Active
same,Fu,[7],1.3%
same,Vdss,[8],6.1 L/kg
same,Time,[9],10 ms
same,t1/2,[10],174 min
same,IC50,[11],> 40000 nM
same,Emax,[12],36%
same,t1/2,[13],28 min
same,Activity,[14],Non-Toxic
same,IC50,[15],200 nM
same,IC50,[16],1200 nM
same,Activity,[17],Non-Toxic
same,Activity,[18],Non-Toxic
same,Activity,[19],36%
same,F,[20],85%
same,solubility,[21],0.1 µg/mL
same,EC50,[22],> 2700 nM
same,Time,[23],4 ms
same,concentration at 5 h,[24],1400 nM
same,logD,[25],4.34
same,Activity,[26],Non-Toxic
same,Activity,[27],Non-Toxic
same,Activity,[28],Non-Toxic
